Test results from ChEMBL document CHEMBL4513216, “Probing the Open Global Health Chemical Diversity Library for Multistage-Active Starting Points for Next-Generation Antimalarials” (ACS Infect Dis, 2020).

Experiment: Toxicity liver stage against HepG2, at 10uM
Type: cell-based
Parameters: test concentration 10 uM, cell line HepG2-A16-CD81EGFP
Details: human, HepG2-A16-CD81EGFP cells; read-out: INHIBITION
How it was run: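 Uninfected HepG2-A16-CD81EGFP cells, 3 × 10^3 per well, 1536-well, plated on prespotted compound at 10 μM final, parasite-free screening media added to match infected plates; puromycin 10 μM positive, DMSO 0.5% negative; run in parallel with 48 h PbLuc assay at 37 °C, 5% CO2; viability by CellTiter-Glo luminescence, normalized to controls.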

SMILES	cytotoxicity at 10 µM
CC(C)N1[C@H](CN2CCCC2)C[C@@H]2CN(Cc3ccoc3)CC[C@@H]21	-157%
Cc1cnn(CCNCC(O)COc2c(Cl)cccc2Cl)c1 (stereo unspecified)	-5.4%
Cn1cc(NS(=O)(=O)c2ccc(C(F)(F)F)cc2)ccc1=O	6.08%
O=C(c1ccccc1)C1CCN(Cc2cc3c(cc2O)CCC3)CC1	24.2%
O=C(NCC1CC[C@@]2(CNCCOC2)O1)c1cnccn1 (stereo partly specified)	9.44%
CN1[C@H](Cn2cncn2)C[C@@H]2CN(C3CCOCC3)CC[C@@H]21	4.56%
Cc1nn(C)cc1C1=NS(=O)(=O)N(C)C(C(=O)Nc2ccc(Cl)cc2)=C1	7.9%
Cc1cc(C2CCCN2Cc2nc(-c3ccco3)no2)on1 (stereo unspecified)	7.53%
CCN(CC)C(=O)C(c1ccccc1)N1CCn2c(C)nnc2C1 (stereo unspecified)	5.57%
Cn1cc(S(=O)(=O)NC(CO)Cc2c[nH]c3ccccc23)cn1 (stereo unspecified)	-7.37%
Cc1ncsc1CN1CC[C@H]2OCC[C@@]2(C(=O)N2CCOCC2)C1	6.91%
Cc1cc(C)n(CC(C)Nc2nc(-c3ccncc3)nc3c2CNC3)n1 (stereo unspecified)	-1.75%
COc1ncccc1C(=O)N1CCn2c(COCC3CC3)cnc2C1C (stereo unspecified)	-1.03%
Cc1csc(CN(C)C(=O)Nc2cc(F)cc(N3CCCC3)c2)n1	8.16%
CCc1ncnc2c1CCN(Cc1ccc3c(c1)OCO3)CC2	-139%
CO[C@@H]1CCN(C(=O)c2cc(C)on2)C[C@@H]1Cc1ccccc1	1.11%
Cc1ccccc1C1(CNC(=O)CCN2C(=O)CCC2=O)CC1	-11.8%
CN1CCC(C(=O)N2CCC(c3ccc4c(N)n[nH]c4n3)CC2)CC1	2.43%
CCc1noc(CNCCn2cc(C)cn2)n1	-2.54%
CCOCCN1CCc2cncnc2C1	-20.7%
CCCC(O)CN1CCC(=O)N(CC2CC2)Cc2cc3c(cc21)OCO3 (stereo unspecified)	-1.89%

SMILES	cytotoxicity at 10 µM
Cc1cc(C)n(CCCC(=O)N2CC[C@H]3NCCC[C@]3(CO)C2)n1	-0.862%
CCCNC(=O)C1CCN(Cc2csc(C(C)C)n2)CC1	-19.5%
CN(C(=O)c1ccnn1C)[C@@H]1CCC[C@@H](Oc2ccccc2)[C@@H]1O	-35.9%
CCc1nc(CNc2cc(C)nc(-c3cccnc3)n2)cs1	-63.6%
CCOCC(=O)N1CSCC1C(=O)N(C)Cc1ccco1 (stereo unspecified)	-11%
Cn1cc(C(=O)CC2CCCN2C(=O)c2ccn3ccnc3c2)cn1 (stereo unspecified)	-5.81%
O=C1CC2(CCNCC2)C(=O)N1Cc1ccc(F)cc1	6.68%
CC(C)n1cnnc1CN(C)C(=O)c1cnn2ccccc12	1.31%
O=C(NC1CCCCC1)c1c(F)cccc1F	3.32%
CN(CC1CCCCO1)c1nncc(-c2cccc(F)c2)n1 (stereo unspecified)	8.01%
CN1CCN(C2COC3(CCN(Cc4ccsc4)CC3)C2)CC1 (stereo unspecified)	-77.1%
CN(Cc1cnn(C)c1)C(=O)CCC(=O)c1ccc2c(c1)OCCO2	-1.14%
Cc1ccncc1C(=O)N1CC[C@@]2(O)CCN(C3CCCCC3)C[C@H]2C1	-125%
NC(=O)c1ccc(=O)n(Cc2cc(Br)ccc2Cl)n1	4.71%
COCCCN1Cc2cccc(NC(=O)c3ccccc3Cl)c2C1	-4.34%
CC(=O)N1CC[C@H]2OCC[C@@H](C(=O)N3CCCCO3)[C@@H]2C1	-5.1%
CC(NC(=O)N1CCNC(=O)CC1)c1c(F)cccc1Cl (stereo unspecified)	-1.66%
CC(=O)N1CCC2(CC1)CN(C(=O)C1CC1)c1ccc(F)cc12	2.05%
CCCc1cc(C(=O)N2C[C@H](O)[C@@H](N3CCCC3)C2)ccn1	5.92%
c1ccc(CN2CCc3ncnc(-c4ccsc4)c3CC2)nc1	3.91%
CC(=O)N1N=C(c2ccccc2)OC1C(=O)NCCc1cccc(F)c1 (stereo unspecified)	-1.08%

SMILES	cytotoxicity at 10 µM
COc1cc(OC)cc(C2CC(=O)Nc3c2nc2n3CCCC2)c1 (stereo unspecified)	-3.99%
Cc1ccc(Oc2ncccc2CNS(=O)(=O)N2CCOCC2)cn1	9.83%
Cc1cc(C(=O)O)c2c(Br)cccc2n1	-0.575%
COc1ccc(C)c(NC(=O)NCc2ncnn2C)c1	-4.27%
CN([C@@H]1CC[C@@H](N2CCOCC2)[C@@H]1O)S(=O)(=O)c1ccccc1	2.77%
O=C(Nc1ccc(-n2cccn2)c(F)c1)C1CCN(C(=O)C2CC2)CC1	1.48%
Cc1noc([C@@]23CCO[C@@H]2CCN(Cc2scnc2C)C3)n1	-111%
CN1CCC(c2ncc3c(n2)CCN(C(=O)CC2C=CCC2)C3)CC1 (stereo unspecified)	1.68%
Cn1nc(Br)nc1Sc1ccccc1NC(=O)C1CC1	3.62%
Cc1ccc(CN(C)C)cc1NC(=O)C1CC=CC1	-8%
CN(C)c1cc(C(=O)N2CCN(S(C)(=O)=O)CC2)ccn1	-4.46%
Cc1cc(NC(=O)CNCc2csc(-c3cnccn3)n2)ccc1Cl	-3.52%
c1cncc(OCC2CN(Cc3ccco3)Cc3nccn3C2)c1 (stereo unspecified)	-20.4%
COCCn1c2c(ccc1=O)CC(N)CC2 (stereo unspecified)	9.77%
O=C(C[S+]([O-])Cc1c(F)cccc1Cl)N1CCc2sccc2C1 (stereo unspecified)	-0.784%
O=C(NC1CCOCC1)C1CC(=O)N(Cc2ccccn2)C1 (stereo unspecified)	-0.0985%
Cc1nc(-c2ccc(Cl)s2)sc1C(=O)NC(C)(C)C(N)=O	-3.04%
Cc1cnc(CCNc2cccc(CC3CCCNC3)n2)s1 (stereo unspecified)	-3.02%
O=C(Nc1ccnn1Cc1ccc(Cl)cc1)C1CCS(=O)(=O)C1 (stereo unspecified)	10.9%
CN1CC2(CCN(C(=O)c3[nH]cnc3-c3ccccc3)C2)OC1=O (stereo unspecified)	4.43%
CCS(=O)(=O)N1CCCn2c(nc(CN3CCCC3)cc2=O)C1	1.88%

SMILES	cytotoxicity at 10 µM
Cc1ncsc1CCN(C)C(=O)CN1CCOC1=O	-15.3%
CC(C(=O)Nc1sccc1C(N)=O)N(C)CCOc1ccccc1 (stereo unspecified)	2.59%
O=C(NCCNC(=O)N1CCC(c2ccccc2)C1)C1CC1 (stereo unspecified)	-3.08%
COc1ncccc1C(=O)N1CCCC(n2ccnc2C)C1 (stereo unspecified)	-7.41%
C/N=C1\c2cc3cc(OC)ccc3n2CCN1C	-10.1%
O=C1Nc2ccccc2CNC12CCN(CC1CCNC1)CC2 (stereo unspecified)	6.61%
Cn1ccc(C(=O)N2CCOC(c3ccccn3)C2)cc1=O (stereo unspecified)	-31.4%
COC(=O)c1cccc(CNC(=O)NCCC(F)(F)F)c1	-0.247%
O=C1NCCN1C1CCCN(Cc2nnc(-c3ccc(F)cc3)o2)C1 (stereo unspecified)	-7.69%
CC(C)Cc1ncc2c(n1)CN(c1nccc(N(C)C)n1)C2	-6.1%
O=C(c1ccoc1)N1CCO[C@]2(CCC[C@H]2COCc2cccnc2)C1	4.58%
CC(C)c1ncc2c(n1)CN(Cc1cccc(OCC(N)=O)c1)CC2	-7.44%
CCCN(CCC)c1ncc(S(=O)(=O)c2cccc(C)c2)c(N)n1	11%
CN(C)C(=O)CN1CCN(c2ncccn2)[C@@H]2CS(=O)(=O)C[C@@H]21	-3.01%
Cc1cccc(N(C)S(=O)(=O)c2cc(C(=O)O)cs2)c1C	-0.731%
O=C(NCCc1ccccn1)[C@@]12CCO[C@@H]1CCN(CC1CC1)C2	5.79%
CNCCNc1nccc(-c2cn(C)nc2C)n1	2.35%
O=S1(=O)NCC2(CCN(c3ncc(F)cn3)CC2)COc2ccccc21	4.74%
